GAA850 FXN act: FXN promoter activators, primary screen, cell-based, luciferase luminescence, HEK293 lucGAA850; AID 540364, 2011; actives 0.56% (n = 360,000); activation, % at 6 µM; HEK293 lucGAA850 FXN promoter luciferase reporter, 24 h; percent of 10 µM SAHA response;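 active = activation above the average of all compounds screened plus 3 SD, cutoff fixed separately per campaign, cut at about 7.5% in these data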;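 also: 0% = DMSO wells and 100% = 10 µM SAHA wells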
CHOP UPR activ: activators of apoptotic CHOP UPR arm, primary screen, cell-based, CHO-CHOP luciferase reporter, luminescence, uHTS. actives 0.34% (n = 330,000). activation, % at 10 µM. AID 449763, 2010. UPR activation; percent of tunicamycin response over DMSO baseline;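 active = at 10 µM dose, activation of 40% or more, normalized to positive control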;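 also: 100% = tunicamycin at 10 µg/mL and 0% = DMSO alone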
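Material: CHO-CHOP cells, stable luciferase reporter of PERK-eIF2a-CHOP signalling; quantity: 500 reporter cells seeded per well; buffer or medium: F12 medium containing 10% fetal bovine serum; compound: one dose, 10 µM in 0.5% DMSO; incubation: 6 h compound treatment, 37 °C; measured by: Steady-Glo luciferase luminescence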
CHOP inhibitor: inhibitors of CHOP promoter induction, primary screen, cell-based, unfolded protein response, luciferase reporter; actives 3.8% (n = 220,000); CHO-K1 CHOP-promoter luciferase, tunicamycin-induced, 15-18 h; inhibition, % at 10 µM;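 active = compounds that reduced the stress-induced luciferase reporter signal by more than about 70% of percent inhibition, limit read from the data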;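 also: 0% = tunicamycin plus vehicle and 100% = wells without tunicamycin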
UPR XBP1 act: activators of adaptive XBP1 UPR arm, primary screen, cell-based, CHO-XBP1 luciferase reporter, luminescence, uHTS; IRE1-XBP1 UPR activation; percent of tunicamycin response, DMSO as zero; activation, % at 20 µM; actives 0.33% (n = 330,000); AID 463104, 2010;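 active = versus positive control, 20 µM dose yields 30% or more activation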;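 also: 100% = tunicamycin at 10 µg/mL and 0% = DMSO only wells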
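Material: CHO-XBP1 cells stably carrying IRE1-XBP1-driven luciferase reporter | Medium: F12 with 10% serum | Compound dosing: 20 µM single concentration, DMSO 1% | Incubation: Overnight seeding at 37 °C, 6 h compound treatment at 37 °C | Detection: Steady-Glo luminescence read | Read-out basis: % activation of reporter signal versus tunicamycin and DMSO controls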
CHOP inh conf: retest of CHOP induction inhibitors, confirmation, cell-based. shares compounds with CHOP inhibitor. CHO-CHOP promoter luciferase reporter, tunicamycin-induced, luminescence. inhibition, % at 10 µM. actives 45% (n = 2,100);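 active = mean of three repeat readings of reporter signal inhibition above a set limit, cut at about 70% in these data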;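 also: 0% = tunicamycin plus vehicle and 100% = wells lacking tunicamycin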
CHOP UPR conf: activators of apoptotic CHOP UPR arm, confirmation, cell-based, CHO-CHOP luciferase reporter, single concentration; shares compounds with CHOP UPR activ; CHO-CHOP cells, CHOP-luciferase reporter luminescence; percent of tunicamycin response, DMSO as zero; activation, % at 10 µM; actives 64% (n = 1,000); in the data active = activation above about 33%;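 also: 0% = DMSO wells and 100% = tunicamycin 10 µg/mL wells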
UPR XBP1 confirm: IRE1-XBP1 UPR arm activators, confirmation, cell-based, CHO-XBP1 luciferase reporter, luminescence, single concentration; AID 485299, 2010; actives 63% (n = 1,000); shares compounds with UPR XBP1 act; activation, % at 20 µM;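 active = reporter signal at least 30% of the positive control's activation in two or more of four replicate wells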;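 also: plate controls were DMSO negative control for no effect and tunicamycin 10 µg/mL positive control for full effect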
Starred values were filed as active, the others as inactive; / = no result shown. The sample as a whole holds a higher share of hits than the screen did.

SMILES | GAA850 FXN act | CHOP UPR activ | CHOP inhibitor | UPR XBP1 act | CHOP inh conf | UPR XBP1 confirm | others
COc1ccc(CCN2CC(C(=O)NCCc3ncccc3C)CCC2=O)cc1 (configuration not stated) | 0 | / | / | / | / | /
CCOc1ccc(OCc2cccc(C(=O)N3CCCC3)c2)cc1 | 5 | -4 | 23 | -5 | / | /
COc1ccc(NC(=O)C2Cc3c(-c4ccc(Cl)cc4)ccnc3O2)cc1OC (configuration not stated) | -4 | / | / | / | / | /
Oc1ccc(/C=N/Nc2nc(N3CCCCCC3)nc(N3CCCCCC3)n2)c(O)c1 | 4 | 11 | 103* | 39* | 98* | 11
Cc1cc(NC(=O)CSc2nnc(-c3c[nH]c4ccccc34)n2-c2ccc(Cl)cc2)no1 | 1 | 4 | 106* | 40* | -20 | 9
COc1ccc(OCc2n(CC(=O)OC3CC(C)CCC3C(C)C)c3ccccc3[n+]2C)cc1 (configuration not stated) | -2 | 2 | 97* | 36* | 95* | 32*
Cc1cc(C)cc(NC(=O)/C(C#N)=C/c2cn(CC(=O)NCc3ccco3)c3ccccc23)c1 | 2 | 276* | 106* | 152* | 106* | 295* | CHOP UPR conf=44*
CCOc1ccc(C(=O)Nc2ccc(NC(=O)c3ccco3)c(Cl)c2)cc1Cl | -2 | 13 | 101* | 48* | 60 | 120*
CCOC(=O)c1c2ccc(OCC(=O)N/N=C/c3ccc(C)cc3)cc2n2ccccc12 | -1 | 158* | 104* | 123* | 114* | 106* | CHOP UPR conf=61*
COc1ccc(S(=O)(=O)N(C)C[C@@H]2Oc3cc(Br)ccc3S(=O)(=O)N([C@H](C)CO)C[C@@H]2C)cc1 | 4 | / | / | / | / | /
COc1cc2c(c(O)c1OC)C1Cc3ccc(OC)c(OC)c3CN1CC2 (configuration not stated) | -2 | / | / | / | / | /
Cc1ccc(Cn2c(SCC(=O)Nc3cc(C)on3)nc3ccccc3c2=O)cc1 | 2 | 2 | 104* | 52* | 124* | 48*
CN(C)c1ncnc2c1ncn2[C@H]1CN(C2CCCC2)C[C@@H](CO)O1 | 0 | / | / | / | / | /
O=c1cc2c(nn1Cc1ccc(Cl)cc1Cl)-c1ccccc1CC2 | 1 | -1 | 50 | -1 | / | /
COCCNC(=O)C1CCCN(C(=O)c2cncc(Br)c2)CC1 (configuration not stated) | 0 | / | / | / | / | /
CCOC(=O)C1(C)CCCN(C(=O)c2cccc(C#N)c2)C1 (configuration not stated) | -2 | / | / | / | / | /
Nc1c(C(=O)Nc2ccc(S(=O)(=O)N3CCCC3)cc2)sc2nc3ccc(OC(F)(F)F)cc3cc12 | 2 | 311* | 106* | 194* | 112* | 162* | CHOP UPR conf=72*
Cn1c2ccccc2c(=O)c2c(=O)n(-c3ccccc3)c(C3CCCCC3)nc21 | -4 | 3 | 35 | -1 | / | /
COC(=O)c1ccc(COc2cc(C)ccc2C)o1 | 5 | 5 | / | 4 | / | /
Cc1ccc(C)c(NC(=O)/C(C#N)=C/c2cn(CC(=O)NCc3ccco3)c3ccccc23)c1 | 0 | 111* | 106* | 224* | 58 | 16 | CHOP UPR conf=51*
COc1ccc(C(CCNCc2ccc(F)cc2)c2ccc(F)cc2)cc1 (configuration not stated) | 0 | 4 | 101* | 48* | 105* | 65*
Cc1cccc(N2CCN(C(=S)Nc3ccc4nc(N5CCN(C)CC5)cc(C)c4c3)CC2C)c1 (configuration not stated) | 0 | 8 | 106* | 62* | -14 | 47*
COc1ccc2c(Cl)cc(NC(=O)Nc3c(C)cccc3C)nc2c1 | -1 | / | / | / | / | /
O=C(Nc1ccc(O)c(-c2nc3ccccc3s2)c1)c1cc(=O)c2ccccc2o1 | -1 | 1 | 108* | 42* | 21 | 94*
CCn1c2ccccc2nc2cc3c(cc21)c(Cl)c(=O)c1ccccc13 | 5 | / | / | / | / | /
SMILES | GAA850 FXN act | CHOP UPR activ | CHOP inhibitor | UPR XBP1 act | CHOP inh conf | UPR XBP1 confirm | others
CCCCCCCCCn1c2c(c(=N)c3c1CCC3)CCCC2 | -9 | 72* | 106* | 44* | 0 | 44* | CHOP UPR conf=79*
CCC1(c2ccc(F)cc2)NC(=O)N(CC(=O)Nc2ccc(-c3nc4ccc(C)cc4s3)cc2)C1=O (configuration not stated) | 5 | 2 | 101* | 36* | 74* | 32*
Oc1cccc(-c2nc3c4c(ncn3n2)-c2ccccc2CC42CCCC2)c1 | -2 | 5 | 100* | 31* | 83* | 50*
CN(Cc1ccccc1)c1nc(-c2ccc([N+](=O)[O-])cc2)nc2ccccc12 | 4 | -2 | 30 | -2 | / | /
CC(=O)Nc1ccc(C(=O)N2CCCCC2c2cc(C(=O)NCc3cccnc3)no2)cc1 (configuration not stated) | -1 | / | / | / | / | /
O=C(Cc1csc(Nc2nc(=S)[nH]c3ccccc23)n1)NCCCN1CCN(c2ccccc2F)CC1 | 0 | 3 | 105* | 64* | 85* | 19
C/C(=N\NC(=O)c1ccc(F)cc1)c1ccc(N2CCOCC2)cc1 | 1 | -2 | 20 | 0 | / | /
COc1ccc(Cl)cc1CN1CCN(c2nc(C)cc(C)c2C#N)CC1 | 1 | 0 | 7 | -4 | / | /
CCOc1ccc(/C=C/C(O)=C2/C(=O)NC3(C)CC2c2ccccc2O3)cc1OC (configuration not stated) | -7 | 46* | 96* | 41* | 64 | 46* | CHOP UPR conf=19
O=C(/C=C/c1ccccc1)NC(NC(=S)Nc1cccc(Cl)c1)C(Cl)(Cl)Cl (configuration not stated) | -2 | 36 | 111* | 51* | 42 | 30*
Clc1cc(Cl)cc(Nc2ccccc2CN(C/C=C/c2ccc3c(c2)OCO3)Cc2ccccc2)c1 | 1 | / | / | / | / | /
COc1ccc2cc(C)c3nnc(SCC(=O)Nc4nc(-c5ccc(F)cc5)cs4)n3c2c1 | 1 | 160* | 105* | 216* | 7 | 216* | CHOP UPR conf=88*
CCOc1ccccc1NC(=O)c1cc2ccccc2oc1=O | 3 | 0 | / | -4 | / | /
